Results of several laboratories.
Each line is one published result; the experiments were not run side by side.
Target: Dual specificity protein kinase CLK1 (CLK1, Homo sapiens, UniProt P49759)

Compound	read-out	action	technique	tested at	measurement	result
Cn1cnc(Br)c1C1=CN(c2ncnc3[nH]cnc23)CCS1	enzyme activity	inhibitor	radiometric	2 µM	inhibition	96.1%
O=C(O)[C@H]1[C@H](Cn2nnc3ccccc3c2=O)CC[C@@H]1C(=O)c1ccc(OCCC2CCOCC2)cc1	cell-free assay		competition with immobilised ligand	1 µM	remaining binding	98%
O=C(Nc1cnn(-c2csc(C(=O)NC3COC3)c2)c1)Nc1c(F)cccc1Cl	enzyme activity	inhibitor		5 µM	remaining activity	74.9%
CCCS(=O)(=O)Nc1ccc(F)c(C(=O)c2c[nH]c3ncc(-c4ccc(Cl)cc4)cc23)c1F	enzyme activity	inhibitor		1 µM	inhibition	< 10%
CNCc1ccccc1-c1csc([C@@H](C)Nc2nc(C)nc3cc(OC)c(OC)cc23)c1	cell-free assay		competition with immobilised ligand	1 µM	remaining binding	98%
COc1cc2ncnc(Nc3ccc(Oc4ccccc4)cc3C)c2cc1OC	enzyme activity	inhibitor		1 µM	inhibition	3%
C[S+]([O-])c1ccc(-c2nc(-c3ccncc3)c(-c3ccc(F)cc3)[nH]2)cc1 (stereo not shown)	cell-free assay			0.5 µM	remaining signal	101%
Cc1cnc(NC2CCOCC2)nc1-n1cnc(C(=O)NC(CN)c2cc(F)cc(Cl)c2)c1 (stereo not shown)	enzyme activity	inhibitor	radiometric	1 µM	remaining activity	62%
COc1cc(Cl)c(C(=O)N[C@@H](CN[C@H]2CC[C@@H](N)CC2)Cc2ccc(C#N)cc2)cc1-c1ccc(CN[C@H](C)c2ccc(C)cc2)o1	enzyme activity	inhibitor		1 µM	remaining activity	91%
Cc1cc(NC(=O)c2cccc3cc(-c4cccc5[nH]nc(N)c45)ccc23)ccc1F	enzyme activity	inhibitor		0.1 µM	activity vs control	97%
Cc1nc(Cc2cccc(C(F)(F)F)c2)sc1-c1ccc(C(N)=O)nc1	cell-free assay		competition with immobilised ligand	1 µM	remaining binding	83%
c1nc2c(Nc3ccc4c(c3)OCCO4)nc(Nc3ccc4c(c3)OCCO4)nc2[nH]1	enzyme activity	inhibitor		10 µM	activity vs control	2.2%
C#Cc1cccc(Nc2ncnc3cc(OCCOC)c(OCCOC)cc23)c1	cell-free assay			0.5 µM	remaining signal	107%
CC(C)(C)c1nc(-c2cccc(NS(=O)(=O)c3c(F)cccc3F)c2F)c(-c2ccnc(N)n2)s1	enzyme activity	inhibitor	radiometric	1 µM	remaining activity	89%
CC(=O)N1CCC(c2ccc(C(=O)NC(=N)N)cc2C(F)(F)F)CC1	cell-free assay		competition with immobilised ligand	1 µM	remaining binding	100%
CN1CC(Oc2cnc(C#N)cc2-c2ccn3nc(NC(=O)C4CC4)cc3c2)C1	enzyme activity	inhibitor		1 µM	inhibition	-3%
O=C(Nc1cnn(-c2csc(C(=O)NC3COC3)c2)c1)Nc1ccccc1Cl	enzyme activity	inhibitor		5 µM	remaining activity	81%
CNC(=O)c1ccc(Nc2ncc(C(F)(F)F)c(NCc3nccnc3N(C)S(C)(=O)=O)n2)cc1	cell-free assay		competition with immobilised ligand	0.1 µM	remaining binding	23%
COc1cc2c(Nc3ccc(Br)cc3F)ncnc2cc1OCC1CCN(C)CC1	cell-free assay			0.5 µM	remaining signal	105%
COc1cc(-c2cc(-c3ccc(N4CCNCC4)cc3)cnc2C)cc(OC)c1OC	enzyme activity	inhibitor		1 µM	inhibition	1%
CNC(=O)Nc1ccc2c(c1)CC[C@@]21OC(=O)N(CC(=O)N(Cc2ccc(F)cc2)[C@@H](C)C(F)(F)F)C1=O	cell-free assay		competition with immobilised ligand	1 µM	remaining binding	69%
O=C1Nc2ccc(Cl)cc2C1=Cc1cc(Cl)c(O)c(Cl)c1	cell-free assay			0.5 µM	remaining signal	85%
